Measurements taken from ChEMBL document CHEMBL4145654, “Structure-Based Discovery of CF53 as a Potent and Orally Bioavailable Bromodomain and Extra-Terminal (BET) Bromodomain Inhibitor” (J Med Chem, 2018).

What was measured:
[1] = system: MOLM-13; test: Growth inhibition of human MOLM13 cells after 4 days by WST-8 assay; type: functional, cell-based; conditions: MOLM-13, 96 h
Method in brief: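 Leukemia cells, used within 3 months of thaw, were seeded at 10 000 cells/well and exposed to serially diluted compound in culture medium for 4 days. WST-8 reagent was added at 10% (v/v) final for 1−3 h, and absorbance was read at 450 nm. Readings were normalized to DMSO-treated cells, and the IC50 was fitted by nonlinear regression.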

[2] = Plasma concentration in SCID mouse xenografted with human MDA-MB-231 cells at 50 mg/kg administered via oral gavage measured after 1 hr; type: ADME, organism-based
Method in brief: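 Limited PK in SCID mice bearing MDA-MB-231 tumors, 50 mg/kg given by oral gavage. Plasma and tumor tissue drug levels measured at two time points per compound. Values are the mean of two mice/tumors per time point.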

[3] = Half life in Balb/c mouse at 25 mg/kg, po by LC-MS/MS analysis; type: ADME, organism-based; conditions: in vivo
Method in brief: (§1)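 Balb/c mice dosed iv at 5.0 mg/kg or po at 25 mg/kg, compound in vehicle of 20% (v/v) PCP and 70% (v/v) PBS. Serial blood samples taken at 0, 5, 15, 30 min and 1, 2, 4, 6, 8, 24 h. Plasma obtained by centrifugation and stored at −80 °C. Analysis by LC-MS/MS, positive-ion MRM. Parameters from noncompartmental analysis.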

[4] = AUC in Balb/c mouse at 25 mg/kg, po by LC-MS/MS analysis; type: ADME, organism-based; conditions: in vivo; method in brief: as §1
[5] = system: MDA-MB-231; test: Antitumor activity against human MDA-MB-231 cells xenografted in SCID mouse assessed as tumor growth inhibition at 25 mg/kg administered via oral gavage measured on day 44; type: functional; conditions: MDA-MB-231, po, 1056 h, read-out: TGI
Method in brief: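 SCID mice were implanted subcutaneously on the dorsal side with 5 × 10⁶ MDA-MB-231 or RS4;11 cells in 50% Matrigel, one tumor per mouse. At ca. 100 mm3, mice were randomized to treatment or vehicle groups and dosed by oral gavage. Tumor volume = L × W²/2. Body weight change tracked. p values by two-tailed unpaired t-test.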

[6] = system: MDA-MB-231; test: Antitumor activity against human MDA-MB-231 cells xenografted in SCID mouse assessed as tumor growth inhibition at 50 mg/kg administered via oral gavage measured on day 44; type: functional; conditions: MDA-MB-231, po, 1056 h, read-out: TGI
Method in brief: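 Each SCID mouse received a single dorsal subcutaneous tumor of 5 × 10⁶ RS4;11 or MDA-MB-231 cells in 50% Matrigel. At about 100 mm3, mice were randomised to treatment or vehicle control groups. Dosing was by oral gavage at the stated schedules. Tumor volume was L × W²/2, and body weight was tracked. TGI versus vehicle at end of treatment was tested by unpaired two-tailed t-test.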

[7] = molecular target: Bromodomain-containing protein 4 (Homo sapiens, UniProt O60885); test: Binding affinity to human BRD4 bromodomain 2 (K333 to E460 residues) expressed in bacterial expression system by BROMOscan assay
[8] = molecular target: Chromatin remodeling regulator CECR2 (Homo sapiens, UniProt Q9BXF3); test: Binding affinity to human CECR2 (P423 to D543 residues) expressed in bacterial expression system by BROMOscan assay
Chromatin remodeling regulator CECR2, sequence (Q9BXF3 whole entry, the tested form may be a part): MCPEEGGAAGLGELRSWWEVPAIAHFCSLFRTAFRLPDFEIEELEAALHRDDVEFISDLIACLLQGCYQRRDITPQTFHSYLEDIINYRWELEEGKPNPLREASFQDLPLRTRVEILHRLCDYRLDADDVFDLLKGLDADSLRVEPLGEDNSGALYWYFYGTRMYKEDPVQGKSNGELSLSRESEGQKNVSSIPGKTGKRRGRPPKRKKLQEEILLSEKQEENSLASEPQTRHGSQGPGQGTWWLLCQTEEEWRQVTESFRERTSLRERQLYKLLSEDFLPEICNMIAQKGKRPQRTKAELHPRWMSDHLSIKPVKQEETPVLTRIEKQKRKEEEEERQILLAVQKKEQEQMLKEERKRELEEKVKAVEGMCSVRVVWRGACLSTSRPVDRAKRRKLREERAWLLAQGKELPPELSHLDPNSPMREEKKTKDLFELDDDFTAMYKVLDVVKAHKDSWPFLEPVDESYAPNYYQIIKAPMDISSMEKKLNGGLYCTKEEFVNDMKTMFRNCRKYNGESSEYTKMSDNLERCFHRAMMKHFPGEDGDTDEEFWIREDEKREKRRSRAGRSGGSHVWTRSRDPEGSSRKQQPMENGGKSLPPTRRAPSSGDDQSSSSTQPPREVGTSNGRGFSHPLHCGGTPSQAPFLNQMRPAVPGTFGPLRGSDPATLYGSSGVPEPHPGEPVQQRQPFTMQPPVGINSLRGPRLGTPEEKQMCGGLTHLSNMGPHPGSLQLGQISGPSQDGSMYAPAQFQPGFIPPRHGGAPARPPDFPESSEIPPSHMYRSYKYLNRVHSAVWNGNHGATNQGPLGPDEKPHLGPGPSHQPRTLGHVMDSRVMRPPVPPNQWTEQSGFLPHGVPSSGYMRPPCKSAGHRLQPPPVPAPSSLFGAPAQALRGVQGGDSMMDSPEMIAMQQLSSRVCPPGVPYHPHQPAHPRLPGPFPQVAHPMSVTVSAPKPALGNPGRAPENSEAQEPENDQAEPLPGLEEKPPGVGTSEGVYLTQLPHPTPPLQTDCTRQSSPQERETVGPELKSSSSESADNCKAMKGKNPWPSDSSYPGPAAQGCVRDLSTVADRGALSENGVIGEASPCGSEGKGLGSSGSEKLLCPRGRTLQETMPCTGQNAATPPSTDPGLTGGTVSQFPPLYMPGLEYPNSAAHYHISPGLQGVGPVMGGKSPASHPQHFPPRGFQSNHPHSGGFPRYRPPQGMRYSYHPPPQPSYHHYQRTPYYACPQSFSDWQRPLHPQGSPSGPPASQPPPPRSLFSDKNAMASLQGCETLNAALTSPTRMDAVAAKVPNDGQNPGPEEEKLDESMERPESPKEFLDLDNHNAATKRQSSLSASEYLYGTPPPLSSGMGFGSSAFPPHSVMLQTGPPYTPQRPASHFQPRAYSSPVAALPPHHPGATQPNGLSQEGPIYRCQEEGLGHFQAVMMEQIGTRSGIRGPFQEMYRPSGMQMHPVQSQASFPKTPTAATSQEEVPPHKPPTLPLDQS

[9] = molecular target: Bromodomain adjacent to zinc finger domain protein 2A (Homo sapiens, UniProt Q9UIF9); test: Binding affinity to human BAZ2A (M1792 to L1905 residues) expressed in bacterial expression system by BROMOScan assay
[10] = molecular target: Bromodomain adjacent to zinc finger domain protein 2B (Homo sapiens, UniProt Q9UIF8); test: Binding affinity to human BAZ2B (S2054 to S2168 residues) expressed in bacterial expression system by BROMOScan assay
[11] = molecular target: Bromodomain-containing protein 8 (Homo sapiens, UniProt Q9H0E9); test: Inhibition of BRD8 bromodomain 1 (unknown origin) by BROMOScan assay
Bromodomain-containing protein 8, sequence (Q9H0E9 whole entry, the tested form may be a part): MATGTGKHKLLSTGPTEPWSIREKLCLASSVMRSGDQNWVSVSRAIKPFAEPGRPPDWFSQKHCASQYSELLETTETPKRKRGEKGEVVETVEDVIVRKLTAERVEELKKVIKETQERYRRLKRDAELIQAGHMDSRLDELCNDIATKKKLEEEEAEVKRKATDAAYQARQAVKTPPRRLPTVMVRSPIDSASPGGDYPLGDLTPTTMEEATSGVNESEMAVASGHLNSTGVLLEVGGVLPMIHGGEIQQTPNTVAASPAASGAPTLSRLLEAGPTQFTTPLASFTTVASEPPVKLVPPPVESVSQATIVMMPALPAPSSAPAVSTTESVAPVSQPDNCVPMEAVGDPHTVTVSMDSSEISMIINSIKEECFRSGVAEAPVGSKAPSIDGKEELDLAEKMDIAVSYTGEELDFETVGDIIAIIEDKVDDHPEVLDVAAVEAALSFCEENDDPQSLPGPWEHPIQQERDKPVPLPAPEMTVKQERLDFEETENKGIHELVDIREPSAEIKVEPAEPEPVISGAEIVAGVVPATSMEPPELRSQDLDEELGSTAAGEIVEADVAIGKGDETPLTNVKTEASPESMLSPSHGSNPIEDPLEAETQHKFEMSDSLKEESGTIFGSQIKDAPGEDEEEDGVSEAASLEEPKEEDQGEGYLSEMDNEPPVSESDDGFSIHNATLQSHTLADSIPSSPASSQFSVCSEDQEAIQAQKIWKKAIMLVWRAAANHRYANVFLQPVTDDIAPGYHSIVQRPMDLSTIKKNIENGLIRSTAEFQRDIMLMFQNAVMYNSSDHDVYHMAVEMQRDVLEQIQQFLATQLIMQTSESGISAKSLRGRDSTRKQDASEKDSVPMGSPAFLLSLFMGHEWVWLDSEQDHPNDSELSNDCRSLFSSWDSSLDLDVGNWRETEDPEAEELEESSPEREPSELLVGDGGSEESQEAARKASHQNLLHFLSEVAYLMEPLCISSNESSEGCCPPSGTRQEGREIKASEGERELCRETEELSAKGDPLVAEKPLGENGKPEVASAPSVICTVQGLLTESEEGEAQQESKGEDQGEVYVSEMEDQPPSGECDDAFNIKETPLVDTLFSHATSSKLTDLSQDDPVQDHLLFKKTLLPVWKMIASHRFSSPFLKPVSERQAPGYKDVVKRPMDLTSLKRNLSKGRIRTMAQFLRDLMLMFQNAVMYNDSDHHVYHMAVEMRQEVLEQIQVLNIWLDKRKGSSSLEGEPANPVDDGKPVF

[12] = molecular target: T1, Protein polybromo-1 (Homo sapiens, UniProt Q86U86); test: Binding affinity to human PBRM1 bromodomain 2 (S178 to E291 residues) expressed in bacterial expression system by BROMOScan assay
T1 sequence (Q86U86 whole entry, the tested form may be a part): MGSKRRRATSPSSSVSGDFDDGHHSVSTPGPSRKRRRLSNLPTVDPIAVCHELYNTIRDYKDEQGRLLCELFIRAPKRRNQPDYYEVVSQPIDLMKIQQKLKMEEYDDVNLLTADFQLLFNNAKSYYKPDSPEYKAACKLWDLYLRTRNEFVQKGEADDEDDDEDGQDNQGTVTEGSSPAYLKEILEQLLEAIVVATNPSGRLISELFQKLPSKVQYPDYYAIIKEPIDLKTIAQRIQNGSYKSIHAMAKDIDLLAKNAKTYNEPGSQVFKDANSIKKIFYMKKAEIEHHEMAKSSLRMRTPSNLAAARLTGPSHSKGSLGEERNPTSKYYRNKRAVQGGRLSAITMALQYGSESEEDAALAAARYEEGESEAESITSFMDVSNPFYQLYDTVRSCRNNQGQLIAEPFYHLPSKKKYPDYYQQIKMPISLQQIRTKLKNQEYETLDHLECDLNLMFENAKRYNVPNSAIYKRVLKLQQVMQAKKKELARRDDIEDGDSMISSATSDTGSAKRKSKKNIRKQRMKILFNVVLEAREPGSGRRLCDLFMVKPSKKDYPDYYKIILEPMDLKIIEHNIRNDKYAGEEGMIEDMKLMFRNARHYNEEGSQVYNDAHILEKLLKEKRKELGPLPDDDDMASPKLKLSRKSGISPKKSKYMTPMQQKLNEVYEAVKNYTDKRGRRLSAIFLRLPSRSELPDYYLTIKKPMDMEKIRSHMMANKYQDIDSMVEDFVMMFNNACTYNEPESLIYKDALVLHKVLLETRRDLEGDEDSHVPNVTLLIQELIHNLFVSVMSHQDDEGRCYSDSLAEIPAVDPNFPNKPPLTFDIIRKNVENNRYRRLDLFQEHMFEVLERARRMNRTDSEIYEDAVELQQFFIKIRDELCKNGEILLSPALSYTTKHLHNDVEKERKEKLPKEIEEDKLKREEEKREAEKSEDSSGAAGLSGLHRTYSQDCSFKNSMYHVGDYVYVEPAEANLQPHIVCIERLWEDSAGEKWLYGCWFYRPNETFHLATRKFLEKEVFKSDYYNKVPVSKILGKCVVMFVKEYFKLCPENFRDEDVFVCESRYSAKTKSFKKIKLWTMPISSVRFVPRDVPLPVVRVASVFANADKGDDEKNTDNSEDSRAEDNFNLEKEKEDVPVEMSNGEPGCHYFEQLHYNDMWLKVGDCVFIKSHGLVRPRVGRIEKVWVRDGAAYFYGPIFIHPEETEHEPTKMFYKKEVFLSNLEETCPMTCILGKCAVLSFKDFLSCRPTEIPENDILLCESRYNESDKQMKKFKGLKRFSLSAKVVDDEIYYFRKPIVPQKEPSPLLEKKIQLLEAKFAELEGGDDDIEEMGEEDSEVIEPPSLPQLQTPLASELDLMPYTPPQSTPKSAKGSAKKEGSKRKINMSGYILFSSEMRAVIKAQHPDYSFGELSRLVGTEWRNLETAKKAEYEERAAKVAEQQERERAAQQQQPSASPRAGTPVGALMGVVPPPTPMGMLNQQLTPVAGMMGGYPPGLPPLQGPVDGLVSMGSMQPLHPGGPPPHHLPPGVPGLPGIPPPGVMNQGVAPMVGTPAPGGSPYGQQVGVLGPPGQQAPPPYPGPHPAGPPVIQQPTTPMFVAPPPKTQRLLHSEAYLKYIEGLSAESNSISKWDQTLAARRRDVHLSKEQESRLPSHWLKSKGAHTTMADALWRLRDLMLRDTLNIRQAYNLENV

[13] = molecular target: T1, Protein polybromo-1; test: Binding affinity to human PBRM1 bromodomain 5 (S645 to D766 residues) expressed in bacterial expression system by BROMOScan assay
[14] = molecular target: SWI/SNF-related matrix-associated actin-dependent regulator of chromatin subfamily A member 4 (Homo sapiens, UniProt P51532); test: Binding affinity to human SMARCA4 (A1448 to S1575 residues) expressed in bacterial expression system by BROMOScan assay
[15] = molecular target: Transcription intermediary factor 1-alpha (Homo sapiens, UniProt O15164); test: Binding affinity to human TRIM24 (P790 to P977 residues) expressed in bacterial expression system by BROMOScan assay
[16] = species on record: Homo sapiens; test: Selectivity index, ratio of Kd for human CECR2 (P423 to D543 residues) to Kd for human BRD2 bromodomain 1 (K71 to N194 residues)
[17] = species on record: Homo sapiens; test: Selectivity index, ratio of Kd for human CECR2 (P423 to D543 residues) to Kd for human BRD2 bromodomain 2 (E348 to D455 residues)
[18] = species on record: Homo sapiens; test: Selectivity index, ratio of Kd for human CECR2 (P423 to D543 residues) to Kd for human BRD3 bromodomain 1 (P24 to E144 residues)
[19] = species on record: Homo sapiens; test: Selectivity index, ratio of Kd for human CECR2 (P423 to D543 residues) to Kd for human BRD3 bromodomain 2 (G306 to P416 residues)
[20] = species on record: Homo sapiens; test: Selectivity index, ratio of Kd for human CECR2 (P423 to D543 residues) to Kd for human BRDT bromodomain 2 (K250 to E382 residues)
[21] = species on record: Homo sapiens; test: Selectivity index, ratio of Kd for human EP300 (A1040 to G1161 residues) to Kd for human BRD4 bromodomain 1 (N44 to E168 residues)
[22] = species on record: Homo sapiens; test: Selectivity index, ratio of Kd for human EP300 (A1040 to G1161 residues) to Kd for human BRD4 bromodomain 2 (K333 to E460 residues)
[23] = species on record: Homo sapiens; test: Selectivity index, ratio of Kd for human EP300 (A1040 to G1161 residues) to Kd for human BRDT bromodomain 2 (K250 to E382 residues)
[24] = species on record: Homo sapiens; test: Selectivity index, ratio of Kd for human CREBBP (R1081 to G1197 residues) to Kd for human BRD4 bromodomain 1 (N44 to E168 residues)
[25] = species on record: Homo sapiens; test: Selectivity index, ratio of Kd for human CREBBP (R1081 to G1197 residues) to Kd for human BRD4 bromodomain 2 (K333 to E460 residues)
[26] = species on record: Homo sapiens; test: Selectivity index, ratio of Kd for human CREBBP (R1081 to G1197 residues) to Kd for human BRDT bromodomain 2 (K250 to E382 residues)

IC50 [1]: 0.007 µM | concentration at 1 h [2]: 12600 ng/mL | half-life [3]: 1 h | AUC [4]: 32.2 µM·h | Kd [7]: 0.0008 µM | Kd [8]: 0.57 µM | Kd [9]: > 5 µM | Kd [10]: > 5 µM | Kd [11]: > 5 µM | Kd [12]: > 3 µM | Kd [13]: > 5 µM | Kd [14]: > 5 µM | Kd [15]: > 4 µM | Selectivity Index [16]: > 50 | Selectivity Index [17]: > 50 | Selectivity Index [18]: > 50 | Selectivity Index [19]: > 50 | Selectivity Index [20]: > 50 | Selectivity Index [21]: > 50 | Selectivity Index [22]: > 50 | Selectivity Index [23]: > 50 | Selectivity Index [24]: > 20 | Selectivity Index [25]: > 20 | Selectivity Index [26]: > 20
Structure (SMILES): COc1cc2c(cc1-c1c(C)noc1C)[nH]c1nc(C)nc(Nc3cc(C4CC4)nn3C)c12
inhibition in vivo at 25 mg/kg [5]: 67.6% | inhibition in vivo at 50 mg/kg [6]: 77.3%
